Source: ChEMBL document CHEMBL1126098, “Synthesis and SAR of 6-substituted purine derivatives as novel selective positive inotropes” (J Med Chem, 1992)
Calls of active or inactive are those of the source. No cut-off for these calls is given here.

Experiments:
Canis familiaris [1] = experiment: Heart rate in dog after administering ca. 1.875 mg/Kg drug intravenously; format: functional, Canis lupus familiaris
Procedure, shortened: (§1)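 Adult mongrel dogs anesthetized with sodium pentobarbital (45 mg/kg ip) and artificially respired. MAP measured via cannulated femoral artery; HR from cardiotachometer; LV +dP/dtmax via Millar catheter; CF by Walton Brodie strain gauge on right ventricle (baseline tension 100 g). Compound in 10% DMF/saline or HCl salt, infused iv into femoral vein over 5 min per step. Each step given at peak of the prior one; three to four increasing doses. Response expressed as % change from predrug control; n = 1–5 dogs.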

Canis familiaris [2] = species on record: Canis familiaris; experiment: dP/dt max was determined in dog; format: functional, Canis lupus familiaris; parameters: unit not given beside the values; procedure, shortened: as §1
Canis familiaris [3] = experiment: Mean arterial blood pressure in dog after administering ca. 1.875 mg/Kg drug intravenously.; format: functional, Canis lupus familiaris; parameters: unit not given beside the values; procedure, shortened: as §1
Canis familiaris [4] = experiment: Cardiac force in dog after administering ca. 1.875 mg/Kg drug intravenously.; format: functional, Canis lupus familiaris; parameters: unit not given beside the values; procedure, shortened: as §1
[5] = Relative change in CF was determined by calculating the effective concentration that produced a 50% of maximum increase in tension.; format: functional, Mustela putorius furo
Procedure, shortened: (§2)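 Ferret papillary muscle in Tyrode's solution with timolol (1×10^-7 M); compound given at cumulative serially increasing concentrations, each read at 15 min. EC50 is the concentration giving 50% of that compound's own maximal tension increase. Estimated graphically from mean data, n ≥ 3.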

Mustela putorius furo = species on record: Mustela putorius furo; experiment: In vitro changes in contractile force (CF) quantitated by determining the maximal increase in isometric tension by using ferret papillary muscle.; format: functional, tissue-based; details: Muscle tissue
Procedure, shortened: (§3)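 Isolated ferret papillary muscle in Tyrode's solution with timolol (1×10^-7 M), equilibrated 2 h. Compound diluted from 1×10^-2 M DMSO stock and added at serially increasing concentrations, up to 10 μM. Isometric tension read 15 min after each addition. Result is maximal increase as % of control tension, from mean of n ≥ 3.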

[6] = Relative change in CF was determined by calculating the effective concentration that produced a 50% of maximum increase in tension; format: functional, Mustela putorius furo; procedure, shortened: as §2
Canis familiaris [7] = experiment: Effective dose required to produce 50% increase of cardiac force in dog after administering ca. 1.875 mg/Kg drug intravenously; format: functional; details: Canis lupus familiaris, iv; procedure, shortened: as §1
[8] = In vitro changes in contractile force (CF) quantitated by determining the maximal increase in isometric tension by using ferret papillary muscle; format: functional, Mustela putorius furo, Muscle tissue; procedure, shortened: as §3

Row | Structure (SMILES) | Heart rate (Canis familiaris [1]) | dP/dt max (Canis familiaris [2]) | MAP (Canis familiaris [3]) | Cardiac force (Canis familiaris [4]) | EC50 [5] | Max (Mustela putorius furo) | EC50 [6] [nM] | ED50 (Canis familiaris [7]) [mg/kg] | Max [8] [%]
1 | OC(COc1ncnc2c1ncn2C1CCCCO1)CN1CCN(C(c2ccc(F)cc2)c2ccc(F)cc2)CC1 (stereo not given) | 9 | 38 | -5 | 34 | Not Active | inactive | – | – | –
2 | OC(CSc1[nH]cnc2ncnc1-2)CN1CCN(C(c2ccc(Cl)cc2Cl)c2ccc(Cl)cc2Cl)CC1 (stereo not given) | 6 | 47 | -10 | 69 | – | – | 1600 | 0.9 | 49
3 | OC(CSc1[nH]cnc2ncnc1-2)CN1CCN(C(c2ccc(Br)cc2)c2ccc(Br)cc2)CC1 (stereo not given) | -2 | 108 | 11 | 148 | – | – | 470 | 0.31 | 64
4 | Cc1nc(SCC(O)CN2CCN(C(c3ccc(F)cc3)c3ccc(F)cc3)CC2)c2[nH]cnc2n1 (stereo not given) | 1 | 17 | 1 | 23 | – | – | – | – | –
5 | OC(CSc1ncnc2c1ncn2-c1ccccc1)CN1CCN(C(c2ccc(F)cc2)c2ccc(F)cc2)CC1 (stereo not given) | 4 | 5 | -3 | 12 | Not Active | inactive | – | – | –
6 | OC(CSc1[nH]cnc2ncnc1-2)CN1CCN(C(c2ccccc2)(c2ccccc2)c2ccccc2)CC1 (stereo not given) | 4 | 23 | -14 | 22 | Not Active | inactive | – | – | –
7 | CCN(CC(O)CN1CCN(C(c2ccc(F)cc2)c2ccc(F)cc2)CC1)c1[nH]cnc2ncnc1-2 (stereo not given) | 2 | 16 | 5 | 13 | Not Active | inactive | – | – | –
8 | CC(C)(C)C(=O)OC(CSc1[nH]cnc2ncnc1-2)CN1CCN(C(c2ccc(F)cc2)c2ccc(F)cc2)CC1 (stereo not given) | 4 | 24 | -5 | 12 | – | – | 170 | – | 43
9 | CC(=O)OC(CSc1[nH]cnc2ncnc1-2)CN1CCN(C(c2ccc(F)cc2)c2ccc(F)cc2)CC1 (stereo not given) | -4 | 62 | -12 | 145 | – | – | 700 | 0.3 | 248
10 | COc1ccc(C(c2ccc(OC)cc2)N2CCN(CC(O)CSc3[nH]cnc4ncnc3-4)CC2)cc1 (stereo not given) | -2 | 18 | -7 | 45 | – | – | 500 | – | 98
11 | OC(CSc1[nH]cnc2ncnc1-2)CN1CCN(C(c2ccc(Cl)cc2)c2ccc(Cl)cc2)CC1 (stereo not given) | -4 | 99 | 9 | 151 | – | – | – | 0.33 | –
12 | OC(CSc1[nH]cnc2ncnc1-2)CN1CCN(C(c2ccccc2)c2ccccc2)CC1 (stereo not given) | -1 | 60 | -12 | 86 | – | – | 1100 | 0.63 | 249
13 | OC(CSc1[nH]cnc2ncnc1-2)CN1CCN(Cc2ccccc2)CC1 (stereo not given) | 0 | 34 | 1 | 30 | Not Active | inactive | – | – | –
14 | O=S(=O)(O)OC(CSc1[nH]cnc2ncnc1-2)CN1CCN(C(c2ccc(F)cc2)c2ccc(F)cc2)CC1 (stereo not given) | 6 | 110 | 6 | 159 | – | – | 390 | 0.26 | 57
15 | CC(=O)OC(CNc1[nH]cnc2ncnc1-2)CN1CCN(C(c2ccc(F)cc2)c2ccc(F)cc2)CC1 (stereo not given) | -12 | 70 | -26 | 144 | – | – | 2100 | 0.27 | 45
16 | OC(COc1ncnc2c1ncn2C1CCCCO1)CN1CCN(C(c2ccccc2)c2ccccc2)CC1 (stereo not given) | 0 | 13 | -2 | 24 | Not Active | inactive | – | – | –
17 | N#Cc1cc2c(OCC(O)CN3CCN(C(c4ccccc4)c4ccccc4)CC3)cccc2[nH]1 (stereo not given) | -12 | 88 | -21 | 98 | – | – | 500 | 0.43 | 131
18 | OC(CSc1[nH]cnc2ncnc1-2)CN1CCN(C(c2cccc(C(F)(F)F)c2)c2cccc(C(F)(F)F)c2)CC1 (stereo not given) | -6 | 46 | 8 | 68 | – | – | 3400 | 1.1 | 106
19 | COc1cc(OC)c(C(=O)OC(CSc2[nH]cnc3ncnc2-3)CN2CCN(C(c3ccc(F)cc3)c3ccc(F)cc3)CC2)c(OC)c1 (stereo not given) | 3 | 15 | 0 | 17 | Not Active | inactive | – | – | –
20 | Cn1cnc2c(SCC(O)CN3CCN(C(c4ccc(F)cc4)c4ccc(F)cc4)CC3)ncnc21 (stereo not given) | -2 | 11 | -6 | 50 | – | – | 600 | 1.9 | 142
21 | Nc1nc(SCC(O)CN2CCN(C(c3ccc(F)cc3)c3ccc(F)cc3)CC2)c2[nH]cnc2n1 (stereo not given) | 12 | 38 | -9 | 74 | – | – | 1900 | 0.85 | 74
22 | OC(CSc1[nH]cnc2ncnc1-2)CN1CCN(C(c2ccccc2)c2ccc(Cl)cc2)CC1 (stereo not given) | -4 | 75 | 2 | 100 | – | – | 440 | 0.49 | 242
23 | OC(CSc1ncnc2[nH]cnc12)CN1CCN(C(c2ccc(F)cc2)c2ccc(F)cc2)CC1 (stereo not given) [CARSATRIN] | 0 | 150 | -5 | 224 | – | – | 300 | 0.15 | 189
24 | OC(CNc1[nH]cnc2ncnc1-2)CN1CCN(C(c2ccc(F)cc2)c2ccc(F)cc2)CC1 (stereo not given) | 2 | 83 | -2 | 154 | – | – | 500 | 0.28 | 86
25 | OC(CSc1[nH]cnc2ncnc1-2)CN1CCN(C(c2ccc(C(F)(F)F)cc2)c2ccc(C(F)(F)F)cc2)CC1 (stereo not given) | 0 | 47 | 5 | 71 | – | – | 1000 | – | 47
